Consider four compounds from publication PMC4539249 (ACS infectious diseases, 2015).

Where two headings read alike, the source gives them in different places.

For data set [1], the target named is T. brucei farnesyl diphosphate synthase (TbFPPS) (Trypanosoma brucei, UniProt Q57WF1). Nature of the data set: TbFPPS inhibition, coupled colorimetric assay. The class given is biochemical. Conditions: read-out: TbFPPS IC50; duplicate ± SD; highest inhibitor concentration 316 μM.
The target in another data set is T1, human FPPS (Homo sapiens, UniProt P14324).
T1 sequence (P14324 1-419): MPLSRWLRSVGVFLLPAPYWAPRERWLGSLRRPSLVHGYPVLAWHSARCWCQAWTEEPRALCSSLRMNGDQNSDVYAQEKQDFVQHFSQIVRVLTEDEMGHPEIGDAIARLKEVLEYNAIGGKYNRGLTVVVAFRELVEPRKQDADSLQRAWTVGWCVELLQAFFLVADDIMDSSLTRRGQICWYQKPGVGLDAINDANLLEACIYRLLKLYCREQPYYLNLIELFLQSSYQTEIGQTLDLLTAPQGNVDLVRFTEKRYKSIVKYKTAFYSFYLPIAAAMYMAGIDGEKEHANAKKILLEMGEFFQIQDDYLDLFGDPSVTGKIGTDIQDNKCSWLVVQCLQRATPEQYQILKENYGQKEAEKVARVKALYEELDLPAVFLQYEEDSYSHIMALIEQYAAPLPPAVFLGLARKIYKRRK
Nature of the data set: Human FPPS inhibition. The class given is biochemical. Conditions: read-out: IC50 against human FPPS.

The conditions of data set [2]: treatment of the second or neurological phase of HAT; no reference given; cited from earlier work.
The test system of data set [3] is AT-rich DNA dodecamer duplex. Conditions: DSC, shift on inhibitor binding; cited from earlier work.
In data set [4] the test system is T. brucei bloodstream form (BSF) parasites. The experiment in a line: T. brucei growth inhibition. The class given is cell-based, Trypanosoma brucei brucei Lister 427. To be noted: Trypanosoma brucei, read-out: T. brucei EC50.
Data set [5] is described as follows: in vitro. Conditions: human.
Data set [6] deals with T. brucei brucei Lister 427. The experiment in a line: T. brucei brucei Lister 427 mouse model of infection. In kind it is in vivo, BALB/C mice. To be noted: treated mice, i.p. for 4 days (8 at 3 and 10 mg/kg).
Data set [7] in a line: in vitro. To be noted: human. The source holds these as a separate data set.
Data set [8] deals with T. brucei k-DNA and nuclear DNA replication. The experiment in a line: Visualization of DNA replication. Conditions: EdU click chemistry, 72 h treatment. In kind it is cell-based, Trypanosoma brucei. In a few lines:
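Bloodstream-form trypanosomes, after 72 h exposure to test compound (DMSO vehicle as control), were pulsed 16 h with EdU, washed in PBS, fixed in cold 100% ethanol and dried. EdU was detected by Cu(I)-catalysed click labelling with Alexa Fluor 488 azide ([…]), and the cells were counterstained with 10 μg/ml DAPI. Nuclear and k-DNA signals were assessed by fluorescence microscopy.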

For `N=C(N)c1ccc(-c2ccc(-c3ccc(C(=N)N)cc3)o2)cc1` [compound 6], the IC50 (in data set [1]; on human FPPS) was around 50000 nM throughout.
Turning to `Nc1nc(N)nc(Nc2ccc([As]3SCC(CO)S3)cc2)n1` (stereo not shown) [compound 3, melarsoprol], in [2], the lethal in patients was 5-10%.
Consider `N=C(N)c1ccc(OCCCCCOc2ccc(C(=N)N)cc2)cc1` [compound 2, pentamidine], for which, in [3], the ΔTm is 2.7 °C. The EC50 in [4] (72 h) amounted to 5.5 nM; in data set [4], 5 nM. For the same compound, the CC50 at 72 h in the data set “in vitro [5]” and in the data set “in vitro [7]” was below 400 nM in each case. For the same compound, the parasitemia result in data set [6] is on record as “no parasitemia observed”.
As to `CC[n+]1c(-c2ccccc2)c2cc(N)ccc2c2ccc(N)cc21` [ethidium bromide], in data set [8], the “k-DNA replication in T. brucei” value is given as “completely blocked”.
